Columns and labels:
[1] = target: T1, Polyunsaturated fatty acid lipoxygenase ALOX15 (Mus musculus) (UniProt P39654); assay: Inhibition of 15-LOX-1 in C57bl/6 mouse precision-cut lung slices assessed as reduction in LPS-stimulated TNFalpha mRNA expression level at 50 uM incubated for 20 hrs followed by LPS stimulation for 4 hrs in presence of linoleic acid by RT-qPCR analysis
T1 sequence (whole entry): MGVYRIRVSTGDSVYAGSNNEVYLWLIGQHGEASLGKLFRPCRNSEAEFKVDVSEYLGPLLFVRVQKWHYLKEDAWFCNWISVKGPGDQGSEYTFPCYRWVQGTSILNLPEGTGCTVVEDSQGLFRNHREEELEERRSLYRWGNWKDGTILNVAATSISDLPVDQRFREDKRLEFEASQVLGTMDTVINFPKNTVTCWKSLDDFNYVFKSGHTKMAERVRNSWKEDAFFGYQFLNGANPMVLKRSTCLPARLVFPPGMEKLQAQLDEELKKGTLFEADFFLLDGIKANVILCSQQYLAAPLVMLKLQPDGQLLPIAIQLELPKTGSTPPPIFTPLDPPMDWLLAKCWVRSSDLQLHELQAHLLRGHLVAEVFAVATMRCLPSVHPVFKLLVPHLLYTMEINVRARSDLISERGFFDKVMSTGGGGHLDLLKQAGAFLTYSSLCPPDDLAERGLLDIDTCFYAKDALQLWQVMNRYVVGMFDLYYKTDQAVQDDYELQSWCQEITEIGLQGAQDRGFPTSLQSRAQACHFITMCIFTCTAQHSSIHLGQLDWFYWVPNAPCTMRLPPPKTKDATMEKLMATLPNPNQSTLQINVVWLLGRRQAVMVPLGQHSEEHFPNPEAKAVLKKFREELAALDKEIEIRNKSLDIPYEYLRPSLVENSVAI
Summary of the method: (§1)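 Lung slices, 250 μm, were cut from agarose-filled lungs of male C57bl/6 mice aged 8-10 weeks and cultured at 37 °C in 5% CO2 in supplemented DMEM, 3 slices per well. Inhibitor was given for 20 h with 10 μM linoleic acid. For the last 4 h, 10 ng/ml LPS plus 10 ng/ml IFNγ were added. Read-out was RT-qPCR (10 ng cDNA, GAPDH assay included), in duplicate or triplicate wells, as fold change versus LPS/linoleic acid control, with 4-6 independent experiments.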

[2] = target: T1, Polyunsaturated fatty acid lipoxygenase ALOX15 (Mus musculus); assay: Inhibition of 15-LOX-1 in C57bl/6 mouse precision-cut lung slices assessed as reduction in LPS-stimulated IL-1beta mRNA expression level at 50 uM incubated for 20 hrs followed by LPS stimulation for 4 hrs in presence of linoleic acid by RT-qPCR analysis; summary of the method: as §1

- inhibition [1]: 50%
- inhibition [2]: 50%
SMILES: CCCCNC(=O)c1cc(-c2ccccc2)sc1N
